Reference: ChEMBL document CHEMBL1123886 (J Med Chem, 1987)
Blank lines part the entries; values can stand above or below the compound they belong to. The source made the active and inactive calls. The calls are words filed in the database; no cut-off is given here.

Tests used:
[1] = Lipophilicity (Rm).; assay type: physicochemical
[2] = test system: P388; test: Percent increase in life span of the drug-treated tumor-bearing animals vs nontreated tumor-bearing controls with P388 leukemia cells.; assay type: functional, Mus musculus
In short: (§1)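 Groups of 6. Optimal dose is in mg/kg per day. ILSmax is the % lifespan increase over untreated tumor-bearing controls at the optimal dose; above 20% counted significant. Cures are 50-day survivors.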

[3] = test system: Lewis lung carcinoma cell line; test: Percent increase in life span, of the drug-treated tumor-bearing animals vs nontreated tumor-bearing controls with LL (Lewis lung carcinoma model) cells.; assay type: functional, Mus musculus
In short: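 Groups of 6. Optimal dose is in mg/kg per day. ILSmax is the % lifespan increase over untreated tumor-bearing controls at the optimal dose; above 40% counted significant. Cures are 60-day survivors.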

[4] = test system: Lewis lung carcinoma cell line; test: Optimal dose to inhibit the LL (Lewis lung carcinoma model) cells in vivo after intraperitoneal administration.; assay type: functional, Mus musculus; parameters: unit: mg/kg/day
In short: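 Mice were inoculated iv with 10^6 Lewis lung carcinoma cells. OD is the optimal dose in mg/kg per day. Lifespan increase above 40% is significant, and long-term survival was scored at 60 days.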

[5] = test system: P388/ADR; test: Percent increase in life span, of the drug-treated tumor-bearing animals vs nontreated tumor-bearing controls with P388/ADR cells.; assay type: functional, Mus musculus; in short: as §1
[6] = test system: P388; test: Optimal dose required to inhibit the P388 intraperitoneal administration.; assay type: functional, Mus musculus; parameters: unit: mg/kg/day
[7] = test system: P388/ADR; test: Optimal dose required to inhibit the P388/ADR cells in vivo after intraperitoneal administration.; assay type: functional, Mus musculus; parameters: unit: mg/kg/day
[8] = test system: HCT-8; test: Ability to inhibit the growth of human colon tumor HCT-8 cells in vitro.; assay type: functional, cell-based
In short: (§2)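 Cultured leukemia L1210 or human colon tumor HCT-8 cells were exposed to drug for 40 h.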

[9] = test system: poly[d(A-T)]; test: Binding constant for poly[d(A-T)] by ethidium bromide displacement
[10] = test system: L1210; test: Ability to inhibit the growth of leukemia L1210 cells in vitro.; assay type: functional, cell-based; settings: Mus musculus; in short: as §2
[11] = The compound was evaluated for its acid dissociation constant; assay type: ADME
[12] = organism: Mus musculus; test: Percent increase in life span of the drug treated tumor bearing animals vs nontreated tumor bearing controls was determined against P388/ADR cells;NA= not active; assay type: functional, organism-based
In short: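 Mice were inoculated ip with 10^6 P388 or ADR/P388 cells. OD is the optimal dose in mg/kg per day. ILSmax is the % lifespan increase over untreated tumor-bearing controls at the OD; above 20% is significant. Long-term survival was scored at 50 days.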

Structure (SMILES): CNc1cc(NC(=O)OC)ccc1Nc1c2ccccc2nc2cc(Cl)ccc12
Rm [1]: 0.73 | ILS max [2]: 104 | ILS max [3]: 92 | OD [4]: 45 | ILS max [5]: 35 | OD [6]: 65 | OD [7]: 65 | IC50 [8]: 550 nM | Log K [9]: 6.13 | IC50 [10]: 174 nM

Structure (SMILES): CNc1cc(NC(=O)OC)ccc1Nc1c2ccccc2nc2c(C)cccc12
Rm [1]: 0.56 | ILS max [2]: 114 | ILS max [3]: 122 | OD [4]: 20 | ILS max [5]: 43 | OD [6]: 13.3 | OD [7]: 20 | IC50 [8]: 190 nM | Log K [9]: 6.74 | IC50 [10]: 101 nM

Structure (SMILES): CNC(=O)c1cccc2c(Nc3ccc(NC(=O)OC)cc3NC)c3cccc(OC)c3nc12
Rm [1]: 0.45 | ILS max [2]: 92 | ILS max [3]: 47 | OD [4]: 65 | ILS max [5]: 31 | OD [6]: 65 | OD [7]: 45 | Log K [9]: 6.95 | IC50 [10]: 1750 nM

Structure (SMILES): COc1cc(NP(=O)(OC)OC)ccc1Nc1c2ccccc2nc2ccccc12
Rm [1]: 0.37 | ILS max [2]: 67 | pKa [11]: 8.21 | ILS max [12]: inactive | OD [6]: 8.9 | OD [7]: 8.9 | Log K [9]: 6.18

Structure (SMILES): CNC(=O)c1cccc2c(Nc3ccc(NC(=O)OC)cc3NC)c3ccccc3nc12
Rm [1]: 0.43 | ILS max [2]: 60 | ILS max [3]: 58 | OD [4]: 65 | OD [6]: 65 | OD [7]: 65 | IC50 [8]: 2750 nM | Log K [9]: 6.48 | IC50 [10]: 840 nM

Rm [1]: 0.18
Structure (SMILES): COc1cc(NS(C)(=O)=O)ccc1Nc1c2ccccc2nc2ccccc12 [AMSACRINE]
ILS max [12]: inactive

Structure (SMILES): COP(=O)(Nc1ccc(Nc2c3ccccc3nc3ccccc23)c(N(C)C)c1)OC
Rm [1]: 0.44 | ILS max [2]: 97 | pKa [11]: 8.17 | ILS max [12]: inactive | OD [6]: 100 | OD [7]: 100 | Log K [9]: 6.43

Structure (SMILES): CNc1cc(NC(=O)OC)ccc1Nc1c2ccccc2nc2cc([N+](=O)[O-])ccc12
Rm [1]: 0.4 | ILS max [2]: 48 | ILS max [3]: 49 | ILS max [12]: inactive | OD [4]: 65 | OD [6]: 30 | OD [7]: 20 | Log K [9]: 6.58 | IC50 [10]: 5060 nM

Structure (SMILES): COC(=O)Nc1ccc(Nc2c3ccccc3nc3ccccc23)c(OC)c1
Rm [1]: 0.5 | ILS max [2]: 86 | pKa [11]: 7.93 | ILS max [5]: 33 | OD [6]: 30 | OD [7]: 45 | Log K [9]: 6.24

Structure (SMILES): CNc1cc(NC(=O)OC)ccc1Nc1c2ccccc2nc2cc(F)ccc12
Rm [1]: 0.63 | ILS max [2]: 110 | ILS max [3]: 83 | OD [4]: 100 | ILS max [5]: 21 | OD [6]: 65 | OD [7]: 100 | IC50 [8]: 420 nM | Log K [9]: 5.77 | IC50 [10]: 200 nM

Structure (SMILES): CNc1cc(NC(=O)OC)ccc1Nc1c2ccccc2nc2cc(OC)ccc12
Rm [1]: 0.45 | ILS max [2]: 108 | ILS max [3]: 85 | OD [4]: 45 | ILS max [5]: 89 | OD [6]: 45 | OD [7]: 65 | IC50 [8]: 330 nM | Log K [9]: 6.74 | IC50 [10]: 170 nM

Structure (SMILES): CNc1cc(NC(=O)OC)ccc1Nc1c2ccc(F)cc2nc2c(OC)cccc12
Rm [1]: 0.45 | ILS max [2]: 125 | ILS max [3]: 52 | ILS max [12]: inactive | OD [4]: 45 | OD [6]: 100 | OD [7]: 45 | IC50 [8]: 1600 nM | Log K [9]: 6.27 | IC50 [10]: 940 nM

Structure (SMILES): CNc1cc(NC(=O)OC)ccc1Nc1c2ccccc2nc2c(C(N)=O)cccc12
Rm [1]: 0.06 | ILS max [2]: 32 | OD [4]: 65 | OD [6]: 100 | OD [7]: 100 | IC50 [8]: 3600 nM | Log K [9]: 6 | IC50 [10]: 1600 nM

Structure (SMILES): CNc1cc(NC(=O)OC)ccc1Nc1c2ccc(F)cc2nc2c(C)cccc12
Rm [1]: 0.52 | ILS max [2]: 43 | ILS max [3]: 126 | OD [4]: 45 | ILS max [5]: 47 | OD [6]: 65 | OD [7]: 65 | IC50 [8]: 610 nM | Log K [9]: 7.37 | IC50 [10]: 520 nM

Structure (SMILES): CNc1cc(NC(C)=O)ccc1Nc1c2ccccc2nc2ccccc12
Rm [1]: 0.3 | ILS max [2]: 96 | pKa [11]: 7.8 | ILS max [12]: inactive | OD [6]: 65 | OD [7]: 65 | Log K [9]: 6.79
